# A selection: hits, their analogues and other compounds. The true share with any hit is near 3.3%.
# Granule exo inh: lytic granule exocytosis inhibition; 360,000 tested, 0.66% active; TALL-104 LAMP-1 surface exposure, flow cytometry; cells stimulated with thapsigargin and PMA; inhibition, % at 10 µM; AID 651702;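 active means inhibition above about 55%, limit read from the data; inconclusive means no clear call, values can overlap the other calls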
# Arr AP2 block: blocks beta-arrestin peptide binding to AP2 adaptin; AID 504490; FITC-arrestin peptide / GST-AP2 beads, flow cytometry; AP2 beta2 appendage carries R879A mutation; inhibition, % at 10 µM; 340,000 tested, 0.31% active;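 active means inhibition above a set limit, near 3 SD of compounds lacking own fluorescence, cut at about 54% in these data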;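 further: plate controls were DMSO wells for no effect and 5 µM unlabelled arrestin peptide for full effect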
#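 test system = AP2 appendage R879A on GSH beads | buffer or medium = PBS plus Tween 20 (0.05%) and BSA (0.1%) | incubation = 12 min plus 1 h, RT | detection = bead flow cytometry, FITC channel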
# Myeloid diff MLP: compounds promoting myeloid differentiation; AID 624256; calls only at 10 µM; 360,000 tested, 1% active; ER-HoxA9 myeloid progenitors, lysozyme-GFP differentiation, flow cytometry;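 active means normalized GFP-positive differentiation at or above the plate's own cutoff, the solvent-only control mean plus 3 SD; inconclusive means no clear call, values can overlap the other calls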;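 further: cells exposed to compound for four days before flow analysis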
# ABCB6 inh 2: blocks the human ABCB6 transporter; K562-ABCB6 porphyrin accumulation, flow cytometry, 1 h; hits give low values; Q9NP58; fluorescence ratio to DMSO, % at 10 µM; 360,000 tested, 0.19% active; AID 602162;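 active means fluorescence ratio to DMSO below 75%, the collection mean minus 3 SD; inconclusive means too few cells collected in the well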;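 further: signal is porphyrin accumulated inside mitochondria; 100% equals median channel fluorescence of DMSO control wells; lower ratio means ABCB6 inhibition with less porphyrin fluorescence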
# CendR NRP1 mod: NRP-1/CendR interaction modulation; O14786; FAM-RPARPAR peptide binding to NRP-1, fluorescence polarization; inhibition, % at 25 µM; 360,000 tested, 0.85% active; AID 602438;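 active means inhibition or corrected inhibition above about 18%, plus a signal ratio from 0.5 to 1.5, limit read from the data, passing the limit was not always enough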
# Target sequence (O14786 whole entry, looked up): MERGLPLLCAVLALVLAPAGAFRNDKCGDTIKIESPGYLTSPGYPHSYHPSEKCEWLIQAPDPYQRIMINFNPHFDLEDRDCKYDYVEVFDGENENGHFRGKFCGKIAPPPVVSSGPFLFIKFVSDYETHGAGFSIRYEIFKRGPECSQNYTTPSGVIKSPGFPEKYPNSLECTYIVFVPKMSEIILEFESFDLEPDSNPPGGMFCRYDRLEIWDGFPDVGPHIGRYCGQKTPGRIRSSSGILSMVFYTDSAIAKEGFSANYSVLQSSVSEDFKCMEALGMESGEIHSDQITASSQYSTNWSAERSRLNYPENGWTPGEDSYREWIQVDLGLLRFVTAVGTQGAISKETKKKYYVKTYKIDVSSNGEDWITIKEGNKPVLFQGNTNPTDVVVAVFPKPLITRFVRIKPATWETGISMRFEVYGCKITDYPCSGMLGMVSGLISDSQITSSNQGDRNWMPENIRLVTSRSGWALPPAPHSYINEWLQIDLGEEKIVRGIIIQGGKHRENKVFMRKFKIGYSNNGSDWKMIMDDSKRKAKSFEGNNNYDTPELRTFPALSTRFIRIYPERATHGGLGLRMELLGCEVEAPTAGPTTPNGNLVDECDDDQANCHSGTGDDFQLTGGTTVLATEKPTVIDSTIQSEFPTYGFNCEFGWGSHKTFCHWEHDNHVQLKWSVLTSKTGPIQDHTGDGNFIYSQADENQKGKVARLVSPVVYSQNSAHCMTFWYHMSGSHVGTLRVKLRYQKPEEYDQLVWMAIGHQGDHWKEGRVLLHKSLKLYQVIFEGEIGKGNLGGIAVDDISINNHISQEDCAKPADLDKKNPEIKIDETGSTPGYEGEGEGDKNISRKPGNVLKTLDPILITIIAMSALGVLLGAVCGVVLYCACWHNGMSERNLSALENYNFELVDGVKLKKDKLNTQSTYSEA
# ATG4B inhibitor: inhibitors of human ATG4B cysteine protease; inhibition, % at 8.33 µM; AID 504462; Q9Y4P1; 340,000 tested, 0.51% active; ATG4B cleavage of LC3-PLA2, NBD-HPC fluorescence, 1 h; in the data active means inhibition above about 40%
# The depositor's hits bear a star; i = inactive; ? = inconclusive; · = no result shown; + = active, no number.
SMILES,Granule exo inh,Arr AP2 block,Myeloid diff MLP,ABCB6 inh 2,CendR NRP1 mod,ATG4B inhibitor
O=C(CCN1CCN(c2ccccc2)CC1)Nc1ccc(Cl)cc1,1.6,-5.9,i,92.0,-0.9,-10.9
COC(=O)CSc1nnc(-c2ccc(S(=O)(=O)N3CCC(C)CC3)cc2)o1,-4.3,31.1,i,89.0,6.0,-3.0
Cc1ccc(-n2nnnc2-c2cnc(-c3cccnc3)nc2C(F)(F)F)cc1,-2.1,-12.3,i,90.0,19.6*,-23.0
COC(=O)c1ccc(-c2n[nH]c(=O)c3ccccc23)cc1,-0.8,-0.2,i,99.0,-31.2,1.5
CN(c1ccc(-c2csc(NC(=O)CCCc3nc4ccccc4c(=O)[nH]3)n2)cc1)S(C)(=O)=O,-0.7,·,i,96.0,4.7,·
Cc1ccc(CN2C(=O)COc3cc(NS(C)(=O)=O)ccc32)cc1,-0.6,22.4,i,96.0,2.3,1.9
O=C(Nc1cccc(Cl)c1N1CCCCC1)c1ccc2c(c1)OCCO2,3.4,17.5,i,120.0,-16.5,35.7
CNc1nc(Oc2ccc3sc(C)nc3c2)c2sccc2n1,-1.3,·,i,97.0,-10.1,·
Nc1ccc(O)c2c1C(=O)c1ccccc1C2=O,3.8,1.6,i,108.0,33.9*,-14.8
CCN(CC)C(=O)c1[nH]cnc1C(=O)Nc1ccc(Cl)cc1,8.2,-9.7,i,99.0,9.8,-8.1
O=C1CCC([N+](=O)[O-])C(c2cc(Br)ccc2F)N1 (stereo unspecified),1.2,5.0,i,100.0,4.4,-2.1
CCOC(=O)c1c(-c2ccc(C)o2)csc1NC(=O)CSc1nnc(C)s1,96.0*,13.9,i,92.0,-8.4,-23.9
COc1ccc(-n2ccnc2SCC(=O)c2c(N)n(C3CC3)c(=O)[nH]c2=O)cc1,3.3,·,i,91.0,-1.3,·
COc1ccc2c(c1)c(C(=O)N/N=C/c1ccc(Br)cc1)c(C)n2C,1.6,14.7,i,100.0,26.0*,-8.9
CCN(CC)C(=O)c1[nH]cnc1C(=O)Nc1cccc(C)c1,0.0,5.9,i,97.0,26.6*,-11.3
Cc1sc2ncnc(N3CCN(CCOc4ccc(Cl)cc4)CC3)c2c1C,2.8,-7.1,+,98.0,1.9,-1.1
CN1C(=O)c2oc3ccccc3c(=O)c2C1c1ccccn1 (stereo unspecified),1.5,-5.7,i,100.0,32.9*,-2.0
COC(=O)C1N[C@@H]([C@@H](NC(=O)COc2ccccc2)C(=O)NC2CC2)SC1(C)C (stereo partly specified),5.6,-7.4,i,98.0,31.1*,-3.4
O=C(Cc1ccccc1[N+](=O)[O-])NCC(=O)c1ccc2c(c1)OCO2,25.8,2.7,i,95.0,4.7,-3.0
N#C/C(=C\c1ccc([N+](=O)[O-])o1)C(=O)Nc1ccc(F)cc1,86.2*,10.4,?,147.0,-128.8,-2.5
O=C(/C=C/c1ccccc1)NC1CC2CCC1C2 (stereo unspecified),-3.2,45.0,i,105.0,3.9,-1.0
O=C(N/N=C/c1cccc2ccccc12)c1cc(C2CC2)[nH]n1,10.1,-4.4,i,96.0,22.1*,21.1
CC(C)C(NC(=S)Nc1ccccc1)C(=O)O (stereo unspecified),-4.9,1.7,i,100.0,4.4,-3.2
COC1(OC)N=C(N)C2(C#N)C(c3ccc(F)cc3)C12C#N (stereo unspecified),2.3,13.9,i,104.0,30.8*,-12.4
COc1ccc(C(=O)OCC(=O)N2CCN(S(=O)(=O)c3ccc(C)cc3)CC2)cc1[N+](=O)[O-],-1.4,1.7,i,96.0,26.2*,-2.9
SMILES,Granule exo inh,Arr AP2 block,Myeloid diff MLP,ABCB6 inh 2,CendR NRP1 mod,ATG4B inhibitor
CCCOc1ccc(N2C(=O)CC(N3CCOCC3)C2=O)cc1 (stereo unspecified),0.8,4.6,i,98.0,-2.3,0.5
Cc1ccc(SC2=C(Sc3ccc(C)cc3)C(=O)c3ccccc3C2=O)cc1,93.0*,24.1,i,113.0,-6.0,-3.6
CCOc1ccccc1NC(=O)Nc1ccc2c(c1)CCC2,-2.4,16.8,+,103.0,7.6,7.6
CN1CCN(Cc2nc(Cc3cccc(F)c3)no2)CC1c1ccccc1 (stereo unspecified),3.3,-8.1,i,100.0,-11.7,-1.1
COc1cc2c(cc1OC)-c1cc(OCCN3CCOCC3)nc(=O)n1CC2,-0.5,3.9,+,636.0,-47.1,0.8
Oc1ccc(/C=N/N2CCN(C3c4ccccc4-c4ccccc43)CC2)cc1,-1.3,-2.5,i,93.0,21.0*,-4.9
O=C1NC[C@@H](CCCCN2C[C@H](Cc3ccccc3)N(CCc3ccc(O)cc3)C(=O)C2=O)N(Cc2ccccc2)C1=O,-2.2,·,i,96.0,18.4*,·
C[C@H](CCCC/C=C/C(=O)O)O[C@@H]1O[C@@H](C)[C@H](O)C[C@H]1O,-3.2,7.8,i,97.0,9.3,3.9
CC(C)(C)c1cc[n+](-c2[nH]c(=O)sc2/C=N/NC([S-])=Nc2ccccc2)cc1,-7.4,28.2,i,102.0,53.7*,-7.1
C[C@H](CO)N1C[C@H](C)[C@@H](CN(C)C(=O)Nc2ccccc2)Oc2cc(Br)ccc2S1(=O)=O,13.5,·,i,94.0,-6.6,·
Cc1cc(C)n2c(SCC(=O)NCc3ccco3)nnc2n1,0.5,0.2,i,99.0,-3.0,-5.9
N#CC1(c2ccccc2)CCCN1C(=O)c1ccccc1Cl (stereo unspecified),0.2,-2.4,i,94.0,26.3*,-2.7
O=[N+]([O-])c1ccc(CN2CCN(c3ccccc3)CC2)o1,-4.6,14.9,i,94.0,28.0*,4.0
O=C(O)Cc1sc(Nc2cccc3ccccc23)nc1-c1ccccc1,2.7,2.4,i,111.0,-22.4,5.9
COc1ccc([N+](=O)[O-])cc1NC(=O)CCNC(=O)Cn1ccc2ccccc2c1=O,2.1,4.1,i,96.0,29.7*,-3.4
CC(C)(C)S(=O)N1Cc2cc(C(=O)N3CCOCC3)nc(-c3cccc(Br)c3)c2[C@@H]1CCO (stereo partly specified),-2.2,·,i,106.0,-17.7,·
O=C1CCC[C@@H]2Cc3nc4cc5c(cc4cc3[C@@H]3CCN1[C@H]23)OCO5,-7.8,4.1,i,97.0,24.0*,-2.7
Cc1ccc(N2C(=O)CC(Nc3ccc(Cl)c(S(=O)(=O)N(C)C)c3)C2=O)c(C)c1 (stereo unspecified),6.0,1.9,i,98.0,0.3,0.9
CC(C(=O)N(C)Cc1cccc(F)c1)N1CCN(S(=O)(=O)c2ccc3c(c2)OCCCO3)CC1 (stereo unspecified),9.8,20.4,i,92.0,4.6,2.2
Cn1c(=O)n(CC(=O)OCc2ccccc2)c(=O)c2c1nc1n2CCCN1C1CCCCC1,5.1,23.2,i,95.0,-8.9,-6.8

# Screening data from PubChem.
